Legend:
[1] = target: Epidermal growth factor receptor (Homo sapiens, UniProt P00533); test: Concentration required to inhibit phosphorylation of isolated human epidermal growth factor tyrosine kinase receptor by 50%
[2] = target: T1, Platelet-derived growth factor receptor (Homo sapiens, UniProt P09619+P16234); test: Inhibition of isolated human PDGF receptor phosphorylation; format: protein-complex assay
[3] = target: T1, Platelet-derived growth factor receptor; test: Inhibition of human PDGF receptor phosphorylation; 0.008-0.07; format: protein-complex assay
[4] = target: T1, Platelet-derived growth factor receptor; test: Inhibition of human PDGF receptor phosphorylation; 0.02-0.04; format: protein-complex assay
How it was run: (§1)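 PDGF receptor from NIH 3T3 cell lysates (cells made quiescent 24 h in 0.5% calf serum), stimulated with 10 ng/mL PDGF for 30 min at 4 °C and immunoprecipitated on Protein A beads. Each compound ran in at least two dose-response assays.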

[5] = target: cAMP-dependent protein kinase (PKA) (Homo sapiens, UniProt P22694+P17612+P22612); test: Test for the inhibition of protein kinase A; format: protein assay
[6] = target: T1, Platelet-derived growth factor receptor; test: Inhibition of human PDGF receptor phosphorylation; 0.01-0.02; format: protein-complex assay
[7] = target: T1, Platelet-derived growth factor receptor; test: Inhibition of human PDGF receptor phosphorylation; 20-30; format: protein-complex assay
[8] = target: T1, Platelet-derived growth factor receptor; test: Inhibition of human PDGF receptor phosphorylation; 1-2; format: protein-complex assay; how it was run: as §1
[9] = target: T1, Platelet-derived growth factor receptor; test: Inhibition of human PDGF receptor phosphorylation; 0.1-0.5; format: protein-complex assay; how it was run: as §1
[10] = target: T1, Platelet-derived growth factor receptor; test: Inhibition of human PDGF receptor phosphorylation; 0.3-0.5; format: protein-complex assay; how it was run: as §1
[11] = target: T1, Platelet-derived growth factor receptor; test: Inhibition of human PDGF receptor phosphorylation; 0.2-0.8; format: protein-complex assay
How it was run: (§2)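 Receptor from quiescent NIH 3T3 cell lysates (24 h in 0.5% calf serum before lysis), stimulated with 10 ng/mL PDGF for 30 min at 4 °C, then immunoprecipitated with anti-PDGF receptor antibody on Protein A beads. Compound pre-incubated 10 min at 4 °C in 50 mM Tris, 10 mM MnCl2, pH 7.5. At least two dose-response assays per compound.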

[12] = target: T1, Platelet-derived growth factor receptor; test: Inhibition of human PDGF receptor phosphorylation; 0.7-5; format: protein-complex assay; how it was run: as §1
[13] = target: T1, Platelet-derived growth factor receptor; test: Inhibition of human PDGF receptor phosphorylation; 0.2-0.4; format: protein-complex assay; how it was run: as §1
[14] = target: T1, Platelet-derived growth factor receptor; test: Inhibition of human PDGF receptor phosphorylation; 0.1-0.4; format: protein-complex assay; how it was run: as §1
[15] = target: T1, Platelet-derived growth factor receptor; test: Inhibition of human PDGF receptor phosphorylation; 0.04-0.07; format: protein-complex assay; how it was run: as §2
[16] = target: T1, Platelet-derived growth factor receptor; test: Inhibition of human PDGF receptor phosphorylation; 0.015-0.03; format: protein-complex assay; how it was run: as §1
[17] = target: T1, Platelet-derived growth factor receptor; test: Inhibition of human PDGF receptor phosphorylation; 0.5-3; format: protein-complex assay
[18] = target: T1, Platelet-derived growth factor receptor; test: Inhibition of human PDGF receptor phosphorylation; 0.02-0.05; format: protein-complex assay; how it was run: as §1
[19] = target: T1, Platelet-derived growth factor receptor; test: Inhibition of human PDGF receptor phosphorylation; 0.1-0.2; format: protein-complex assay; how it was run: as §1
[20] = target: T1, Platelet-derived growth factor receptor; test: Inhibition of human PDGF receptor phosphorylation; 0.15-0.5; format: protein-complex assay; how it was run: as §1
[21] = target: T1, Platelet-derived growth factor receptor; test: Inhibition of human PDGF receptor phosphorylation; 0.5-2; format: protein-complex assay
[22] = target: T1, Platelet-derived growth factor receptor; test: Inhibition of human PDGF receptor phosphorylation; 0.09-0.2; format: protein-complex assay; how it was run: as §1
[23] = target: T1, Platelet-derived growth factor receptor; test: Inhibition of human PDGF receptor phosphorylation; 0.003-0.005; format: protein-complex assay
[24] = target: T1, Platelet-derived growth factor receptor; test: Inhibition of human PDGF receptor phosphorylation; 1-7; format: protein-complex assay
[25] = target: T1, Platelet-derived growth factor receptor; test: Inhibition of human PDGF receptor phosphorylation; 2-4; format: protein-complex assay
[26] = target: T1, Platelet-derived growth factor receptor; test: Inhibition of human PDGF receptor phosphorylation; 0.002-0.06; format: protein-complex assay; how it was run: as §1
[27] = target: T1, Platelet-derived growth factor receptor; test: Inhibition of human PDGF receptor phosphorylation; 0.035-0.06; format: protein-complex assay; how it was run: as §1
[28] = target: T1, Platelet-derived growth factor receptor; test: Inhibition of human PDGF receptor phosphorylation; 0.2-0.6; format: protein-complex assay; how it was run: as §1
[29] = target: T1, Platelet-derived growth factor receptor; test: Inhibition of human PDGF receptor phosphorylation; 0.07-0.15; format: protein-complex assay
[30] = target: T1, Platelet-derived growth factor receptor; test: Inhibition of human PDGF receptor phosphorylation; 0.007-0.03; format: protein-complex assay
[31] = target: T1, Platelet-derived growth factor receptor; test: Inhibition of human PDGF receptor phosphorylation; 0.001-0.015; format: protein-complex assay
[32] = target: T1, Platelet-derived growth factor receptor; test: Inhibition of human PDGF receptor phosphorylation; 0.001-0.005; format: protein-complex assay; how it was run: as §1

Epidermal growth factor receptor, sequence (P00533 whole entry): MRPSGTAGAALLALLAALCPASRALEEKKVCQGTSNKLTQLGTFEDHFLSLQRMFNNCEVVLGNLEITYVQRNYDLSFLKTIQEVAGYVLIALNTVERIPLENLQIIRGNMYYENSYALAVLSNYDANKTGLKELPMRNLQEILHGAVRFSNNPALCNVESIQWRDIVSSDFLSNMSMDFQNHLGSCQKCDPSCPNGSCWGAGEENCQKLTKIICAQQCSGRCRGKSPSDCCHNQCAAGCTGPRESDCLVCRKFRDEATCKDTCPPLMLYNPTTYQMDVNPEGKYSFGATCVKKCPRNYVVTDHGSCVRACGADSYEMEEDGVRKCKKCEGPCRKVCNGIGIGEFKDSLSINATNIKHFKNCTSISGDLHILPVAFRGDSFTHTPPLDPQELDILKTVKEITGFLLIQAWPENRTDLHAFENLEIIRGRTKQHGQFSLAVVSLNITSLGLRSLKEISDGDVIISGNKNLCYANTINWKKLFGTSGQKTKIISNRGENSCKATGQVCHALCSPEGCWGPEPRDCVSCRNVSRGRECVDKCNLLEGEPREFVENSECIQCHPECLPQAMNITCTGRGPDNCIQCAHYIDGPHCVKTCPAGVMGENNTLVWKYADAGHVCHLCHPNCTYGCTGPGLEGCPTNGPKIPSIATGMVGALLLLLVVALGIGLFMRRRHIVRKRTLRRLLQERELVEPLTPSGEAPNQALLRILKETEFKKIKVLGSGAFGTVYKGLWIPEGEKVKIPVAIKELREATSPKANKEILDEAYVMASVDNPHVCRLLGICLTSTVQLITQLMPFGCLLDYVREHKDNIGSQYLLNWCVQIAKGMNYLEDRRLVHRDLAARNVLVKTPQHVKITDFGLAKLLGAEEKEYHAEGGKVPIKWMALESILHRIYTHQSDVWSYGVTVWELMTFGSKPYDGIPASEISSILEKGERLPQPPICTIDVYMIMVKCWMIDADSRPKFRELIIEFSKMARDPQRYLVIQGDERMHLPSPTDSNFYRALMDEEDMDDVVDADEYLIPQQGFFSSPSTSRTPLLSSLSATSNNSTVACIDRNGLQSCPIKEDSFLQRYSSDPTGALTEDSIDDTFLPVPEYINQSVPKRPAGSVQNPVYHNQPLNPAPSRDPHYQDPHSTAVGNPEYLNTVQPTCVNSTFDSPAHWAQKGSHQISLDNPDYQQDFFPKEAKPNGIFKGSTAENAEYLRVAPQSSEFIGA

COc1cc2cc(-c3ccc(-c4ccccc4)cc3)cnc2cc1OC
IC50 [1]: > 20 µM | IC50 [2]: > 50 µM

COc1cc2cc(-c3ccc(N(C)C)cc3)cnc2cc1OC
IC50 [1]: > 20 µM | IC50 [2]: 10 µM

COc1ccc(-c2cnc3cc(OC)c(OC)cc3c2)cn1
IC50 [3]: 70 nM | IC50 [1]: > 20 µM

COc1cc2cc(C3=CCCC3)cnc2cc1OC
IC50 [1]: > 20 µM | IC50 [4]: 40 nM

COc1cc2cc(-c3ccsc3)cnc2cc1OC
IC50 [1]: > 20 µM | IC50 [5]: > 200 µM | IC50 [6]: 20 nM

COc1cc2cccnc2cc1OC
IC50 [7]: 30 µM | IC50 [1]: > 20 µM

Clc1cc2cc(-c3ccsc3)cnc2cc1Cl
IC50 [8]: 2000 nM | IC50 [1]: > 20 µM

COc1cc2cc(C3CCCC3)cnc2cc1OC
IC50 [1]: > 20 µM | IC50 [9]: 500 nM

COc1cc2cc(CCC3CCCCC3)cnc2cc1OC
IC50 [1]: > 20 µM | IC50 [10]: 500 nM

COc1ccc(CCc2cnc3cc(OC)c(OC)cc3c2)cc1
IC50 [1]: > 20 µM | IC50 [11]: 800 nM

COc1cc2cc(-c3ccc(C(=O)O)cc3)cnc2cc1OC
IC50 [12]: 5 µM

COc1cc2cc(-c3cc(F)c(OC)c(F)c3)cnc2cc1OC
IC50 [1]: > 20 µM | IC50 [13]: 400 nM

COc1ccc(-c2cnc3cc(OC)c(OC)cc3c2)cc1C
IC50 [1]: > 20 µM | IC50 [14]: 400 nM

COc1cc2cc(OCc3ccccc3)cnc2cc1OC
IC50 [15]: 70 nM | IC50 [1]: > 20 µM

COc1cc2cc(-c3ccc(=O)[nH]c3)cnc2cc1OC
IC50 [16]: 30 nM | IC50 [1]: > 20 µM

COc1ccc(/C=C(\C#N)c2cccnc2)cc1OC
IC50 [1]: 0.7 µM | IC50 [17]: 3 µM

COc1cc2cc(C#Cc3ccccc3)cnc2cc1OC
IC50 [1]: > 20 µM | IC50 [18]: 50 nM

CCOC(=O)c1ccc(-c2cnc3cc(OC)c(OC)cc3c2)cc1
IC50 [19]: 200 nM

COc1cc2cc(-c3ccc(OC)c([N+](=O)[O-])c3)cnc2cc1OC
IC50 [20]: 500 nM | IC50 [1]: > 20 µM

COc1cc2cc(-c3ccc(C)cc3)cnc2cc1OC
IC50 [1]: > 20 µM | IC50 [21]: 2000 nM

COc1cc2cc(-c3ccc(F)c(F)c3)cnc2cc1OC
IC50 [1]: > 20 µM | IC50 [22]: 200 nM

COc1ccc(-c2cnc3cc(OC)c(OC)cc3c2)cc1F
IC50 [23]: 5 nM | IC50 [1]: > 20 µM

COc1cc2cc(-c3ccc(Cl)c(Cl)c3)cnc2cc1OC
IC50 [1]: > 20 µM | IC50 [24]: 7 µM

COc1ccc(-c2cnc3cc(OC)c(OC)cc3c2)c(OC)c1
IC50 [1]: > 20 µM | IC50 [2]: > 50 µM

Fc1cc2cc(-c3ccsc3)cnc2cc1F
IC50 [25]: 4 µM

COc1ccc2cc(-c3ccsc3)cnc2c1
IC50 [1]: > 20 µM | IC50 [26]: 60 nM

COc1cc2cc(-c3ccc(F)cc3)cnc2cc1OC
IC50 [1]: > 20 µM | IC50 [27]: 60 nM

c1cc(-c2cnc3cc4c(cc3c2)OCO4)cs1
IC50 [1]: > 20 µM | IC50 [28]: 600 nM

COc1cc2cc(-c3ccc([N+](=O)[O-])cc3)cnc2cc1OC
IC50 [1]: > 20 µM | IC50 [29]: 150 nM

COc1cc2cc(-c3ccc(Cl)s3)cnc2cc1OC
IC50 [1]: > 20 µM | IC50 [30]: 30 nM

COc1ccc(-c2cnc3cc(OC)c(OC)cc3c2)cc1
IC50 [31]: 15 nM | IC50 [1]: > 20 µM | IC50 [5]: > 200 µM

COc1cc2cc(/C=C/c3ccccc3)cnc2cc1OC
IC50 [32]: 5 nM | IC50 [1]: > 20 µM

— ChEMBL document CHEMBL1127568, “A new series of PDGF receptor tyrosine kinase inhibitors: 3-substituted quinoline derivatives” (J Med Chem, 1994)
